The values that follow come from article PMC4111141 (Bioorganic & medicinal chemistry letters, 2014).

One may read the EC50 as the midpoint of the concentration-response curve.

In the assay the target is T1, Orco derived from Drosophila melanogaster (DmOrco) (Drosophila melanogaster, UniProt Q9VNB5).
T1 sequence (Q9VNB5 1-486): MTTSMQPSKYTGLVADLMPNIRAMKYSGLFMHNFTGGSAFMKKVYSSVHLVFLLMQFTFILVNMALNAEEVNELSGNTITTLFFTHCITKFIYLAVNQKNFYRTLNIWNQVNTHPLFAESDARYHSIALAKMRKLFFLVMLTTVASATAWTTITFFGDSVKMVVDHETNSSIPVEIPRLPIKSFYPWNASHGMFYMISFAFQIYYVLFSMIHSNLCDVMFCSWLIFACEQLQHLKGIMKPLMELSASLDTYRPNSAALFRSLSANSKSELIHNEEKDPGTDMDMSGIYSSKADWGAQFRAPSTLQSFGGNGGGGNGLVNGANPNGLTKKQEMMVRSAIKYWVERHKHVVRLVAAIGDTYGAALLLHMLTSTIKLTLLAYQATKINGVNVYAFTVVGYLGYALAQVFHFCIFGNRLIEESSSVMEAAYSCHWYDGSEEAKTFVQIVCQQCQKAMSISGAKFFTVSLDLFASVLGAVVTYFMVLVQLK
The experiment in a line: high-throughput calcium mobilization/imaging assay for Orco agonist activity. Particulars: HEK293 cells stably expressing DmOrco; for % VUAA1 efficacy: maximum agonism of the compound, normalized to the activity of VUAA1; for EC50: mean result of 4 experiments, LA = Low agonism, agonism only at the highest concentration tested, no EC50 could be calculated. The format is cell-based. The gist of the method: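 HEK293 cells stably expressing Drosophila melanogaster Orco, alone or in some cases with tuning OR subunits. Calcium mobilization/imaging read in high-throughput format across increasing test compound concentrations. EC50 and maximal agonism were taken from concentration-response curves. Maximal agonism was expressed as a percentage of reference agonist VUAA1 activity. Values are the mean of 4 experiments.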

On to `CCn1c(SCC(=O)Nc2ccc(Br)cc2)nnc1-c1cccnc1` [6j], for which the “% VUAA1 efficacy” value is “No agonism”.
`CCc1ccc(NC(=O)CSc2nnc(-c3cccnc3)n2CC)cc1` [6a]: the “% VUAA1 efficacy” value stood at 100% and the EC50 is 35.1 µM. Also, the EC50 (listed as VUAA1) is 35 µM.
For `CCc1cccc(NC(=O)CSc2nnc(-c3cccnc3)n2CC)c1` [6b], the “Orco agonist activity (in words)” value was “completely abrogated activity” and the “% VUAA1 efficacy” value was “No agonism”.
